From ChEMBL document CHEMBL1165965, “Synthesis and structure-activity relationships of 1,2,3,4-tetrahydropyrido[2,3-b]pyrazines as potent and selective inhibitors of the anaplastic lymphoma kinase” (Bioorg Med Chem, 2010)

Legend:
[1] = target: Dual specificity tyrosine-phosphorylation-regulated kinase 1B (Homo sapiens) (UniProt Q9Y463); experiment: Inhibition of DYRK1B at 1 uM
[2] = target: Vascular endothelial growth factor receptor 1 (Homo sapiens) (UniProt P17948); experiment: Inhibition of FLT1 at 1 uM
Sequence of Vascular endothelial growth factor receptor 1 (Homo sapiens) (P17948 whole entry): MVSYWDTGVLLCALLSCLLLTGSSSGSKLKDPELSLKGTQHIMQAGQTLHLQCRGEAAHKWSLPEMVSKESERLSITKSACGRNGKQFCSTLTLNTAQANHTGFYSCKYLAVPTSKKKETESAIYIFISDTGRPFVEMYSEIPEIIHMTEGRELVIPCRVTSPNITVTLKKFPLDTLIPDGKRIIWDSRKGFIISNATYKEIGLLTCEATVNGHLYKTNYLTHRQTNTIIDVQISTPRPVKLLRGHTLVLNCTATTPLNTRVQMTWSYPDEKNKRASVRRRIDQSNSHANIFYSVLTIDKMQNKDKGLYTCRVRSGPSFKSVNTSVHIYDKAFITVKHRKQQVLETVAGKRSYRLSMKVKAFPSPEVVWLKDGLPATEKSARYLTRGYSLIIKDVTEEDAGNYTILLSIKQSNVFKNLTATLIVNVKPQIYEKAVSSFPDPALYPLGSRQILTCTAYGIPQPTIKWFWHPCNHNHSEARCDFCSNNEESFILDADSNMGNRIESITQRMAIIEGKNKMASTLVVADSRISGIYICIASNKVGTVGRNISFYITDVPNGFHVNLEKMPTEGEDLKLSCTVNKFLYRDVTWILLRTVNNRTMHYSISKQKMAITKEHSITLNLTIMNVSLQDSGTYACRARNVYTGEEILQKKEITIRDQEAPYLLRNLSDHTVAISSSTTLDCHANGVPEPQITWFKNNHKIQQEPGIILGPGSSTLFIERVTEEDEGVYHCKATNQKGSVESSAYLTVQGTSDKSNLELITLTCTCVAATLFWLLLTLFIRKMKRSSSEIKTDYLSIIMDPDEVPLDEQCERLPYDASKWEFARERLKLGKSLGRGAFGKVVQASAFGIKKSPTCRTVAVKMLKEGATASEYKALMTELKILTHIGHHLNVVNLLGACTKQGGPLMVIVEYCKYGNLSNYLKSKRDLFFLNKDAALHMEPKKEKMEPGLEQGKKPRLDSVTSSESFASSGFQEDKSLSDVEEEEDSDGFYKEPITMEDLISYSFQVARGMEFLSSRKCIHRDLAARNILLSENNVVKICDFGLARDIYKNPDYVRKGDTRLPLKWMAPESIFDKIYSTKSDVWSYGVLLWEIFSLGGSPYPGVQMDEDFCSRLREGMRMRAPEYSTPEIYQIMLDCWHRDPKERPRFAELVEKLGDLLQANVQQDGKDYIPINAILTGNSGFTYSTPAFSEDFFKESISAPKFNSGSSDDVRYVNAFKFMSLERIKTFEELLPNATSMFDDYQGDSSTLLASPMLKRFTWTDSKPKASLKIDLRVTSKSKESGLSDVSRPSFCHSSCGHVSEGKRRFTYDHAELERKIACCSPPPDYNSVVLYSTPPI
Outline: (§1)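 Single-concentration screen on the Ambit KINOMEscan platform, run against a panel of 250–400 kinases. Per-kinase inhibition was also summarized as S(90), the fraction of kinases inhibited by more than 90%.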

[3] = target: Vascular endothelial growth factor receptor 2 (Homo sapiens) (UniProt P35968); experiment: Inhibition of VEGFR2 at 1 uM
Sequence of Vascular endothelial growth factor receptor 2 (Homo sapiens) (P35968 whole entry): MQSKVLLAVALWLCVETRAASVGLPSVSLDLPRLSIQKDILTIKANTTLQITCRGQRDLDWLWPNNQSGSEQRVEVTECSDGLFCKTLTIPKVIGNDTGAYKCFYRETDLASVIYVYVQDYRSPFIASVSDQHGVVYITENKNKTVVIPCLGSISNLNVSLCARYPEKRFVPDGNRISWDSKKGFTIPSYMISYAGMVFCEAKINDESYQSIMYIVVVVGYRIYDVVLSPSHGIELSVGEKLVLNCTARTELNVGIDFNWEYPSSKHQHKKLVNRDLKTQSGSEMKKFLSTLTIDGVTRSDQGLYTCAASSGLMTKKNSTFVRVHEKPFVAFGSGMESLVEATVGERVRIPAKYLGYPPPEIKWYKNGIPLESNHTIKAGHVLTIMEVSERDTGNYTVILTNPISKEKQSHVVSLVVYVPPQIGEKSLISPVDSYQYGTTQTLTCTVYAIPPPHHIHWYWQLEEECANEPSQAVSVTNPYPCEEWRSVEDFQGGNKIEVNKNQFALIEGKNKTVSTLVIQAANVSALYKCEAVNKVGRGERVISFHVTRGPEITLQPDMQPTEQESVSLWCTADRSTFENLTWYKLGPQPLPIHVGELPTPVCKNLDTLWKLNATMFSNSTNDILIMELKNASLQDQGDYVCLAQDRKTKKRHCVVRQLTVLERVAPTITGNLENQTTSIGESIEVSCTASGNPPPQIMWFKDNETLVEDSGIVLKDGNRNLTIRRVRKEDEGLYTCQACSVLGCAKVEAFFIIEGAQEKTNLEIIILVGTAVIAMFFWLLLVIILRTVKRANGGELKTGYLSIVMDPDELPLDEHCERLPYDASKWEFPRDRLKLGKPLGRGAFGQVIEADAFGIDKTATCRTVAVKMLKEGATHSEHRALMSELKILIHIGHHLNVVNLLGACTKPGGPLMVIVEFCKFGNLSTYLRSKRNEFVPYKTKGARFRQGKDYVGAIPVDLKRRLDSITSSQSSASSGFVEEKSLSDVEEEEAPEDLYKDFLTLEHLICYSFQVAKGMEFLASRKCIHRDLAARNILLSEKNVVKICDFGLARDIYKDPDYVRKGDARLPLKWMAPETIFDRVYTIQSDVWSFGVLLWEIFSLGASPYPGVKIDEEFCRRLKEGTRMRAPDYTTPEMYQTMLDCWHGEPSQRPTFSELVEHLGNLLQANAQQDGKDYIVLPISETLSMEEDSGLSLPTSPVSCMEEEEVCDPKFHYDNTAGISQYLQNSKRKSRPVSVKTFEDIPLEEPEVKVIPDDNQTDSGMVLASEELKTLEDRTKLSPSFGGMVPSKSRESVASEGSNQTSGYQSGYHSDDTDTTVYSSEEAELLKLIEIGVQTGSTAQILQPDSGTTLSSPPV

[4] = target: Epidermal growth factor receptor (Homo sapiens) (UniProt P04626+P00533+Q15303+P21860); experiment: Inhibition of EGFR L747-E749del, A750P mutant at 1 uM; type: protein assay
Outline: (§2)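 Single-concentration screen using Ambit Bioscience KINOMEscan technology across a panel of 250–400 kinases. Per-kinase inhibition from this screen was summarized as S(90), the fraction of kinases inhibited by more than 90%.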

[5] = target: Ephrin type-A receptor 2 (Homo sapiens) (UniProt P29317); experiment: Inhibition of EPHA2 at 1 uM; outline: as §2
Sequence of Ephrin type-A receptor 2 (Homo sapiens) (P29317 whole entry): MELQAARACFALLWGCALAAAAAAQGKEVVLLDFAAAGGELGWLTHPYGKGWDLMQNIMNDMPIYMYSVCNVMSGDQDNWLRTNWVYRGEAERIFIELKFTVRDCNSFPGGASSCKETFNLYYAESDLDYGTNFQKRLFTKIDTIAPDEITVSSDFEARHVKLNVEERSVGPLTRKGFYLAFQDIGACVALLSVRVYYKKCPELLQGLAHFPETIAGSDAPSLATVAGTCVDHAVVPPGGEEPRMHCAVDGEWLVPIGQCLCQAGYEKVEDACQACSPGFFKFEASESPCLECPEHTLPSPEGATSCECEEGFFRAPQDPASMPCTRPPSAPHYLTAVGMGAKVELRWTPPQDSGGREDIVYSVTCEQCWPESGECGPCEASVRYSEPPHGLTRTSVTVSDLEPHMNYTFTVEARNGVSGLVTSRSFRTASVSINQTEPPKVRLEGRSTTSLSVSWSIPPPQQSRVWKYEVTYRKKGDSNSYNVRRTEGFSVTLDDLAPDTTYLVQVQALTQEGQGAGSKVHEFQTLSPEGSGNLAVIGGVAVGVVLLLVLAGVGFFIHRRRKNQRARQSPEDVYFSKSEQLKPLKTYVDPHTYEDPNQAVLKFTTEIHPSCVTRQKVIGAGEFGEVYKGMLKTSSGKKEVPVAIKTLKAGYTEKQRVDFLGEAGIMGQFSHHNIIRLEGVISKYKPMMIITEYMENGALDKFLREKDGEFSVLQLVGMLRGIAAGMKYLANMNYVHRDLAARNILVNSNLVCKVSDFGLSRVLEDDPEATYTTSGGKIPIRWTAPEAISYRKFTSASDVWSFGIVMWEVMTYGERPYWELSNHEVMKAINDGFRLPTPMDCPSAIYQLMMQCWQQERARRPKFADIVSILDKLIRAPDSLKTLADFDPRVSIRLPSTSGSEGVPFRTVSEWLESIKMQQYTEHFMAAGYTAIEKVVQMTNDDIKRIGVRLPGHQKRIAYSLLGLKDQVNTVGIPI

[6] = target: Leukocyte tyrosine kinase receptor (Homo sapiens) (UniProt P29376); experiment: Inhibition of LTK at 1 uM; outline: as §1
[7] = target: T1, Cytoplasmic tyrosine-protein kinase BMX (Homo sapiens) (UniProt P51813); experiment: Inhibition of BMX at 1 uM
T1 sequence (whole entry): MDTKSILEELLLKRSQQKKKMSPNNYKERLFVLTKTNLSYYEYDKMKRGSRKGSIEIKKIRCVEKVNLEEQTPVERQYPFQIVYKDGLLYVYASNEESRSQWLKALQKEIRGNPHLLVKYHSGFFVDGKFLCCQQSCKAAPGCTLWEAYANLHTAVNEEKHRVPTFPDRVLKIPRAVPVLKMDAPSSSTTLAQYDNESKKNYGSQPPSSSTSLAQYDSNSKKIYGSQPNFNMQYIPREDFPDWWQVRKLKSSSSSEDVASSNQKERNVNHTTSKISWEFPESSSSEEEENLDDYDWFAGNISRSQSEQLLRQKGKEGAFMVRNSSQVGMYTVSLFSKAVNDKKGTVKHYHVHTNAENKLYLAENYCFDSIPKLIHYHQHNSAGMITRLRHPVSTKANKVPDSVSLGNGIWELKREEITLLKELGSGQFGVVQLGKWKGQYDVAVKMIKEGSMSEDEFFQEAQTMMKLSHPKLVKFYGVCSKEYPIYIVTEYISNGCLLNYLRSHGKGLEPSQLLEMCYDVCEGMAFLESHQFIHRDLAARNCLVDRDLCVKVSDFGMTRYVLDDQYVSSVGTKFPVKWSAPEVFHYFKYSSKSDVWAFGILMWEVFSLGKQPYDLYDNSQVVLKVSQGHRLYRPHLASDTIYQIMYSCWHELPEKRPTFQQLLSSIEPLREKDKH
Outline: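 Ambit KINOMEscan screen at a single concentration across a 250–400 kinase panel, recorded as percent inhibition. Selectivity was expressed as S(90), the fraction of kinases inhibited >90%.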

[8] = target: T2, Serine/threonine-protein kinase LATS2 (Homo sapiens) (UniProt Q9NRM7); experiment: Inhibition of LATS2 at 1 uM
T2 sequence (whole entry): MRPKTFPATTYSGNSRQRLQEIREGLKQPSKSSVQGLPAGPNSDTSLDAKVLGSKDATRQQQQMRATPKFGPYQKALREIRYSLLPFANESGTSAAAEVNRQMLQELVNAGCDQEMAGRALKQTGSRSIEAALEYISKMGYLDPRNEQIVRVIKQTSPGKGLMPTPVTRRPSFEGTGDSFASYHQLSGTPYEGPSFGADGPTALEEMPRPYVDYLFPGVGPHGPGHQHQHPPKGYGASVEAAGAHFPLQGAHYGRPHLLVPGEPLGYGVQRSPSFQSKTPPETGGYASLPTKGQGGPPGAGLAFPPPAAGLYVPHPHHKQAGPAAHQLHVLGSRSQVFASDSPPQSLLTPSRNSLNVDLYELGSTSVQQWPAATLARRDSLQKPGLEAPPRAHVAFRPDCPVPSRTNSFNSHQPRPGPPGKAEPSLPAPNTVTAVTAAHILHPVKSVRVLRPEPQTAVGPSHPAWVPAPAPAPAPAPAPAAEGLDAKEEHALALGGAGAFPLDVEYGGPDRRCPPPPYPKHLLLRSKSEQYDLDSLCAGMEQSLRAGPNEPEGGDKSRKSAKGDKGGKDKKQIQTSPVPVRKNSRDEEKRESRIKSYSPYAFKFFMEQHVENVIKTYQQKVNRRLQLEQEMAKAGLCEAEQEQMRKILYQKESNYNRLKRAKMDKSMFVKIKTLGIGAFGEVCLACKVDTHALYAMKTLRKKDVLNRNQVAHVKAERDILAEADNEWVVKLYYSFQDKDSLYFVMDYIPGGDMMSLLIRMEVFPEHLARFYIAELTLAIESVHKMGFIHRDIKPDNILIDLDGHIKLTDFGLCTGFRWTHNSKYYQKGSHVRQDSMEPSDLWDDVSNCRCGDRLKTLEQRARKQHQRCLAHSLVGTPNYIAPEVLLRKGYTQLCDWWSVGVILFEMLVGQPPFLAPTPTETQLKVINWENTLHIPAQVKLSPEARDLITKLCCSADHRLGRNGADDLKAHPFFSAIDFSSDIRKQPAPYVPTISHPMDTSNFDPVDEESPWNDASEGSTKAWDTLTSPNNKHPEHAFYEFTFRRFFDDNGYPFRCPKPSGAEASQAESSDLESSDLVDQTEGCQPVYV

[9] = target: T3, 3-phosphoinositide-dependent protein kinase 1 (Homo sapiens) (UniProt O15530); experiment: Inhibition of PDPK1 at 1 uM
T3 sequence (whole entry): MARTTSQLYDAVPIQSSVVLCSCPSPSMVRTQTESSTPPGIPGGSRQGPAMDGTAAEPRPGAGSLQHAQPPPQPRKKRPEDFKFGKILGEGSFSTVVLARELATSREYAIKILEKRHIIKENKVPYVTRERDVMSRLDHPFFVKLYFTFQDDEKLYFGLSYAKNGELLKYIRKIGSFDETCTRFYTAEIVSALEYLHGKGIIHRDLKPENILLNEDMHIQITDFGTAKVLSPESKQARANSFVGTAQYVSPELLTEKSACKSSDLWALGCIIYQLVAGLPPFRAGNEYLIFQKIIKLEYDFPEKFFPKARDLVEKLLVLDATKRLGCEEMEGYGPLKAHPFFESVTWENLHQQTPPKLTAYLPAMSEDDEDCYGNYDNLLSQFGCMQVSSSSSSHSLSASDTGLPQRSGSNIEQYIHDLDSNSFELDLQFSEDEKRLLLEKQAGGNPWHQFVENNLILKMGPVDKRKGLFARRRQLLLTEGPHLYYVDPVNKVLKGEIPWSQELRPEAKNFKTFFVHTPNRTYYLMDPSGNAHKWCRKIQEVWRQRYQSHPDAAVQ

[10] = system: Epidermal growth factor receptor (Homo sapiens), P00533 [L858R,T790M]; experiment: Inhibition of EGFR L858R, T790M mutant at 1 uM; type: protein assay
Sequence of Epidermal growth factor receptor (Homo sapiens), P00533 [L858R,T790M] (P00533 whole entry T790M/L858R, looked up): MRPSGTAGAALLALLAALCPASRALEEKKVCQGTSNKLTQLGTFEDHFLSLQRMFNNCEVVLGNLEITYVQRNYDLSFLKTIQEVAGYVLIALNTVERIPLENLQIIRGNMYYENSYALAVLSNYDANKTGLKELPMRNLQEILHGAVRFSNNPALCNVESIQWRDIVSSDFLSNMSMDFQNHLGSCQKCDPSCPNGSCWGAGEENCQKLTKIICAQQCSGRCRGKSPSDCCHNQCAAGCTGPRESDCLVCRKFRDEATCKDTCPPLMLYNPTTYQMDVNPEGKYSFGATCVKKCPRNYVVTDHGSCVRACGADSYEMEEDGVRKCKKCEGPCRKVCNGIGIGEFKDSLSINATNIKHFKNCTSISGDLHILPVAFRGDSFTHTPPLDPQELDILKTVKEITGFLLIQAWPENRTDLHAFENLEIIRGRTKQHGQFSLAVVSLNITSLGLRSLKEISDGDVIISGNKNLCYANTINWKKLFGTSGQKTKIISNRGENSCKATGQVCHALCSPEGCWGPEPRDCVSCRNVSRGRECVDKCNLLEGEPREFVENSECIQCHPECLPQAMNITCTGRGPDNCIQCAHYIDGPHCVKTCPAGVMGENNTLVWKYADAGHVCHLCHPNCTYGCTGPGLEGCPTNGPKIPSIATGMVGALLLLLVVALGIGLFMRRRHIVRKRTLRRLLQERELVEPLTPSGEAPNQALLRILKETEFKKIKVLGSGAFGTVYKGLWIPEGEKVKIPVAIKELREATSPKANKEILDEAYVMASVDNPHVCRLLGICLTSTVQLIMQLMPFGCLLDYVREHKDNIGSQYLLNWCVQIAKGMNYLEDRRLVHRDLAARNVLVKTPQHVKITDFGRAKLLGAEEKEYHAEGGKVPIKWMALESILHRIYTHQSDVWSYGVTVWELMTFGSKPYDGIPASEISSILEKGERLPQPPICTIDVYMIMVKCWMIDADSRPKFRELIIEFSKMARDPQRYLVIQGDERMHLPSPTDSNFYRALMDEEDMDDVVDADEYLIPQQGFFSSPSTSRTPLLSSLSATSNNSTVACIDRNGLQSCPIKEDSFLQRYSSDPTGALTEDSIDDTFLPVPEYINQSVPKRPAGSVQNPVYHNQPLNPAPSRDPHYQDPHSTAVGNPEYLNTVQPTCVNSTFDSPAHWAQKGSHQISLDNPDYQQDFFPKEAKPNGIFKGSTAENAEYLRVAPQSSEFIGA

inhibition [1] [%]	inhibition [2] [%]	inhibition [3] [%]	inhibition [4] [%]	inhibition [5] [%]	inhibition [6] [%]	inhibition [7] [%]	inhibition [8] [%]	inhibition [9] [%]	inhibition [10] [%]	Structure (SMILES)
< 50	< 50	< 50	< 50	< 50	99	< 50	< 50	< 50	< 50	CC(=O)N1CCN(c2cc(-c3cnc4c(c3)N(Cc3cc(Cl)ccc3C(F)(F)F)CCN4)ccn2)CC1
–	< 50	< 50	< 50	< 50	92.7	< 50	–	< 50	–	O=C(O)c1ccc(-c2cnc3c(c2)N(Cc2cc(Cl)ccc2C(F)(F)F)CCN3)cc1
–	< 50	< 50	< 50	< 50	89.3	< 50	–	< 50	–	O=C(c1ccc(-c2cnc3c(c2)N(Cc2cc(Cl)ccc2C(F)(F)F)CCN3)cc1)N1CCCCC1
< 50	< 50	< 50	< 50	< 50	99	< 50	< 50	< 50	< 50	CN1CCN(c2ccc(-c3cnc4c(c3)N(Cc3cc(Cl)ccc3C(F)(F)F)CCN4)cn2)CC1
< 50	< 50	< 50	< 50	< 50	96.8	< 50	< 50	< 50	< 50	CN1CCN(c2ccc(-c3cnc4c(c3)N(Cc3cc(F)ccc3F)CCN4)cn2)CC1
< 50	< 50	< 50	< 50	< 50	97	< 50	< 50	< 50	< 50	CN1CCN(c2ccc(-c3cnc4c(c3)N(Cc3cc(Cl)ccc3Cl)CCN4)cn2)CC1
–	< 50	< 50	< 50	< 50	95.5	< 50	–	< 50	–	COC1CCN(C(=O)c2ccc(-c3cnc4c(c3)N(Cc3cc(Cl)ccc3C(F)(F)F)CCN4)cc2)CC1
< 50	< 50	< 50	< 50	< 50	97	< 50	< 50	< 50	< 50	CN1CCN(c2ccc(-c3cnc4c(c3)N(Cc3c(F)ccc(F)c3Cl)CCN4)cn2)CC1
< 50	< 50	< 50	< 50	< 50	100	< 50	< 50	< 50	< 50	FC(F)(F)c1ccc(Cl)cc1CN1CCNc2ncc(-c3ccnc(N4CCNCC4)c3)cc21
–	< 50	< 50	< 50	< 50	80.7	< 50	–	< 50	–	O=C(c1ccc(-c2cnc3c(c2)N(Cc2cc(Cl)ccc2C(F)(F)F)CCN3)cc1)N1CCC(N2CCCC2)CC1
